Usually inhibition stands for the drop in the measured response relative to a control, in per cent.

Experiment [1] addresses AMP-activated protein kinase (AMPK) alpha-1/beta-1/gamma-1 (Homo sapiens) (UniProt P54619+Q9Y478+Q13131). As to the kind of experiment: Inhibition of AMPK A1/B1/G1 at 1 uM in presence of 10 uM ATP by Select Screen kinase assay relative to untreated control. It is filed as protein-complex assay. In short, it runs like this:
(§1)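 Single-point screen at 1 μM against a panel of 220 purified kinases, run by Invitrogen staff as a SelectScreen profiling service. Read-out is percent inhibition of kinase activity.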

In experiment [2] the target is T1, Cytoplasmic tyrosine-protein kinase BMX (Homo sapiens) (UniProt P51813).
T1 sequence (whole entry): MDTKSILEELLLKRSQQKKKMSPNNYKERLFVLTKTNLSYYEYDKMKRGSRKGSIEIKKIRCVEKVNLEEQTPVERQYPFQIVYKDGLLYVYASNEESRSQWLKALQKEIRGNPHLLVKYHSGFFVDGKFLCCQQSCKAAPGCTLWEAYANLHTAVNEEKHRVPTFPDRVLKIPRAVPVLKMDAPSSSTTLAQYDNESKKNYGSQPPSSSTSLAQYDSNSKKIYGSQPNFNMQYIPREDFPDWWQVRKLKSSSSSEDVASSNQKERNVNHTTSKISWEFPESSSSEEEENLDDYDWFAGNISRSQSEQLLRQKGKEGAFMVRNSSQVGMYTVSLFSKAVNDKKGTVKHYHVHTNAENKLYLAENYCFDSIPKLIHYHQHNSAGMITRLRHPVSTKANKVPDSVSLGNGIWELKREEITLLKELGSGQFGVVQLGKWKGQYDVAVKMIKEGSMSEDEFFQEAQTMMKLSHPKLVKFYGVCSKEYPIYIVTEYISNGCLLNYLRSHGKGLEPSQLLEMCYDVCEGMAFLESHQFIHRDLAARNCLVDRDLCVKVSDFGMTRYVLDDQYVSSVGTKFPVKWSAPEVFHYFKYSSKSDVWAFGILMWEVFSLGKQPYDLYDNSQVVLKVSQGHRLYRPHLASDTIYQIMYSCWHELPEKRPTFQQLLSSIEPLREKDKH
As to the kind of experiment: Inhibition of BMX at 1 uM in presence of 10 uM ATP by Select Screen kinase assay relative to untreated control. In short, it runs like this:
as §1

Experiment [3] concerns the target Ribosomal protein S6 kinase alpha-5 (Homo sapiens) (UniProt O75582). The experiment is described as follows: Inhibition of RPS6KA5 at 1 uM in presence of 10 uM ATP by Select Screen kinase assay relative to untreated control. In short, it runs like this: (§2)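 Commercial SelectScreen profiling panel of 220 purified kinases. Each kinase was tested at a single inhibitor concentration of 1 μM, and activity was expressed as percent inhibition.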

Experiment [4] deals with Proto-oncogene tyrosine-protein kinase Src (Homo sapiens) (UniProt P12931). As to the kind of experiment: Inhibition of SRC at 1 uM in presence of 10 uM ATP by Select Screen kinase assay relative to untreated control. The method, boiled down: as §2
Chain of Proto-oncogene tyrosine-protein kinase Src (Homo sapiens) (P12931 2-536 limits assumed): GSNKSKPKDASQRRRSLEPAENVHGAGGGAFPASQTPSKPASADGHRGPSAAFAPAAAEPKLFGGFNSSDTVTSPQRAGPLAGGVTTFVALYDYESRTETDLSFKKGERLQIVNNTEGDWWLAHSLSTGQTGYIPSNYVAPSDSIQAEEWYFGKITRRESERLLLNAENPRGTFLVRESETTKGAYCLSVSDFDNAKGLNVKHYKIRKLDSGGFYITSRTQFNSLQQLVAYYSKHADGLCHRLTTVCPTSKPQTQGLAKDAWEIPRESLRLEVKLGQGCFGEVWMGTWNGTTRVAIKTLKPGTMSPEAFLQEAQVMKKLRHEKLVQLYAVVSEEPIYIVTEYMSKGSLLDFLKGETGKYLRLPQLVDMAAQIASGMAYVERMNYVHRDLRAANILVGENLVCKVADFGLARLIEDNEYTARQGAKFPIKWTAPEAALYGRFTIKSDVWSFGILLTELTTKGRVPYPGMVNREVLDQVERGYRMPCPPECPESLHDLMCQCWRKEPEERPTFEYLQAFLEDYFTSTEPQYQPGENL
The target of experiment [5] is Serine/threonine-protein kinase 25 (Homo sapiens) (UniProt O00506). The experiment is described as follows: Inhibition of STK25 at 1 uM in presence of 100 uM ATP by Select Screen kinase assay relative to untreated control. In short, it runs like this:
as §2

Experiment [6] addresses Receptor tyrosine-protein kinase erbB-2 (Homo sapiens) (UniProt P04626). The experiment is described as follows: Inhibition of ERBB2 at 1 uM in presence of 10 uM ATP by Select Screen kinase assay relative to untreated control. The method, boiled down: as §1
Experiment [7] deals with Vascular endothelial growth factor receptor 3 (Homo sapiens) (UniProt P35916). The experiment is described as follows: Inhibition of FLT4 at 1 uM in presence of 10 uM ATP by Select Screen kinase assay relative to untreated control. The method, boiled down: (§3)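 Single-concentration profiling at 1 μM against a panel of 220 purified kinases, run as an outsourced SelectScreen kinase profiling service. Activity is expressed as percent inhibition.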
Chain of Vascular endothelial growth factor receptor 3 (Homo sapiens) (P35916 whole entry): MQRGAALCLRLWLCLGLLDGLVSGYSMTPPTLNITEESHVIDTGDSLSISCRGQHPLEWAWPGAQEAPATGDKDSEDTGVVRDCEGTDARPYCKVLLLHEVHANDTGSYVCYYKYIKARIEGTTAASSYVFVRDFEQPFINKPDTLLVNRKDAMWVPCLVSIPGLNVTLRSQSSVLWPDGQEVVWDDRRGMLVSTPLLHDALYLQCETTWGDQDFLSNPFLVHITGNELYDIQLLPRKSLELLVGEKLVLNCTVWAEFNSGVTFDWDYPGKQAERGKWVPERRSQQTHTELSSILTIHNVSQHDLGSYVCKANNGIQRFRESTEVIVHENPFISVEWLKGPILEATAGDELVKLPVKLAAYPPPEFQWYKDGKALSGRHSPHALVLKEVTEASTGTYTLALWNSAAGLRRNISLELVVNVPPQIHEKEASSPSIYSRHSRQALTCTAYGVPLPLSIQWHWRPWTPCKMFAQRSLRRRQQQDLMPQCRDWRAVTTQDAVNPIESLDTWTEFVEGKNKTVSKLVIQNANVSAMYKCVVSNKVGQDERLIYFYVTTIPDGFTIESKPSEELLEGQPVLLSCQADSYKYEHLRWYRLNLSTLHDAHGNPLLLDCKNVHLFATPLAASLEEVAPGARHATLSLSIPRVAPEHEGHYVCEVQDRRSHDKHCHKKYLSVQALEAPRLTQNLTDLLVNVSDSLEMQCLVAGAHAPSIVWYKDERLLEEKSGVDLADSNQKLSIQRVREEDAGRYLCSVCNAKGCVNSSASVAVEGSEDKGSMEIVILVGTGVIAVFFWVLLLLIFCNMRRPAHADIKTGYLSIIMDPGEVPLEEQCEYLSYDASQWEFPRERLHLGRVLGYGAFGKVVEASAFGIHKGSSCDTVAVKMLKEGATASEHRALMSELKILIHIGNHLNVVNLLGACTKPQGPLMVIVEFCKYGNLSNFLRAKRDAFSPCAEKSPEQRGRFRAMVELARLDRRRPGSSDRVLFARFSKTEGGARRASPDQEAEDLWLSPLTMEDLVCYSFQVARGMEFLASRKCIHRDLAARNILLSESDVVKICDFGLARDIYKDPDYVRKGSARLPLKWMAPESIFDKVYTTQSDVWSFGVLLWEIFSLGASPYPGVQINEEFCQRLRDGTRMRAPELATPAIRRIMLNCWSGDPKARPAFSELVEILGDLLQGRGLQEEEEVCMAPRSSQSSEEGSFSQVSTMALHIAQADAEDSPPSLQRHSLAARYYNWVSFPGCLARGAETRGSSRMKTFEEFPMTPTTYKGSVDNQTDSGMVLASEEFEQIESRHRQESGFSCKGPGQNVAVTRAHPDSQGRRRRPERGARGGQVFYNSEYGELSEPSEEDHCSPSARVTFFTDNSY

Experiment [8] deals with Homeodomain-interacting protein kinase 1 (Homo sapiens) (UniProt Q86Z02). The experiment is described as follows: Inhibition of HIPK1 at 1 uM in presence of 10 uM ATP by Select Screen kinase assay relative to untreated control. The method, boiled down:
as §3

The target of experiment [9] is T2, Interleukin-1 receptor-associated kinase 4 (Homo sapiens) (UniProt Q9NWZ3).
T2 sequence (whole entry): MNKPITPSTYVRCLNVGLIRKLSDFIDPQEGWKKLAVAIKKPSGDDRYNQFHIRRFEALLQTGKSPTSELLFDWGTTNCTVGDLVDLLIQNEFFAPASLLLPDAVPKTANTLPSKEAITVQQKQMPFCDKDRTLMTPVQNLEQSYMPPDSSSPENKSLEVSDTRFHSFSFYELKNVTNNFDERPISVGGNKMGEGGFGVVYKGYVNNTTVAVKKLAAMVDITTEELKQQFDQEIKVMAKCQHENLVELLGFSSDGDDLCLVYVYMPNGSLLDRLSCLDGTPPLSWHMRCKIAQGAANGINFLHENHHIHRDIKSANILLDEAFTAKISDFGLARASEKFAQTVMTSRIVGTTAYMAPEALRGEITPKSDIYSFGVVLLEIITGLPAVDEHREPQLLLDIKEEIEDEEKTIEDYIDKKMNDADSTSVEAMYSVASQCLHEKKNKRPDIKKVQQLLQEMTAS
The experiment is described as follows: Inhibition of IRAK4 at 1 uM in presence of 10 uM ATP by Select Screen kinase assay relative to untreated control. In short, it runs like this:
as §3

Experiment [10] addresses Leukocyte tyrosine kinase receptor (Homo sapiens) (UniProt P29376). The experiment is described as follows: Inhibition of LTK at 1 uM in presence of 10 uM ATP by Select Screen kinase assay relative to untreated control. The method, boiled down:
as §3

For experiment [11], the system named is Platelet-derived growth factor receptor alpha (Homo sapiens), P16234 [D842V]. The experiment is described as follows: Inhibition of PDGFRalpha D842V mutant at 1 uM in presence of 10 uM ATP by Select Screen kinase assay relative to untreated control. The method, boiled down:
as §2

Experiment [12] concerns the target Serine/threonine-protein kinase PLK3 (Homo sapiens) (UniProt Q9H4B4). As to the kind of experiment: Inhibition of PLK3 at 1 uM in presence of 10 uM ATP by Select Screen kinase assay relative to untreated control. In short, it runs like this: as §2
The target of experiment [13] is Mitogen-activated protein kinase 3 (ERK1) (Homo sapiens) (UniProt P27361). As to the kind of experiment: Inhibition of MAPK3 at 1 uM in presence of 10 uM ATP by Select Screen kinase assay relative to untreated control.
Chain of Mitogen-activated protein kinase 3 (ERK1) (Homo sapiens) (P27361 whole entry, looked up): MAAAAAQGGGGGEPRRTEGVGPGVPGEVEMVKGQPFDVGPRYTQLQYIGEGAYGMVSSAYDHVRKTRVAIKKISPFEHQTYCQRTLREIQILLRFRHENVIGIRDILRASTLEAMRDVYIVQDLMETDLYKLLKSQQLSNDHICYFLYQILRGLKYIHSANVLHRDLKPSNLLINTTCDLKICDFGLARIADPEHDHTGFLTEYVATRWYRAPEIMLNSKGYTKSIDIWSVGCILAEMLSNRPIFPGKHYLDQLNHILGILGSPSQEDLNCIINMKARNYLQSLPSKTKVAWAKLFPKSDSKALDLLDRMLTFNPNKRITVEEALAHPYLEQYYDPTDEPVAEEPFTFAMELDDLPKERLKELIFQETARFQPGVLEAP

SMILES strings stand for the structures.

Chain of Leukocyte tyrosine kinase receptor (Homo sapiens) (P29376 whole entry): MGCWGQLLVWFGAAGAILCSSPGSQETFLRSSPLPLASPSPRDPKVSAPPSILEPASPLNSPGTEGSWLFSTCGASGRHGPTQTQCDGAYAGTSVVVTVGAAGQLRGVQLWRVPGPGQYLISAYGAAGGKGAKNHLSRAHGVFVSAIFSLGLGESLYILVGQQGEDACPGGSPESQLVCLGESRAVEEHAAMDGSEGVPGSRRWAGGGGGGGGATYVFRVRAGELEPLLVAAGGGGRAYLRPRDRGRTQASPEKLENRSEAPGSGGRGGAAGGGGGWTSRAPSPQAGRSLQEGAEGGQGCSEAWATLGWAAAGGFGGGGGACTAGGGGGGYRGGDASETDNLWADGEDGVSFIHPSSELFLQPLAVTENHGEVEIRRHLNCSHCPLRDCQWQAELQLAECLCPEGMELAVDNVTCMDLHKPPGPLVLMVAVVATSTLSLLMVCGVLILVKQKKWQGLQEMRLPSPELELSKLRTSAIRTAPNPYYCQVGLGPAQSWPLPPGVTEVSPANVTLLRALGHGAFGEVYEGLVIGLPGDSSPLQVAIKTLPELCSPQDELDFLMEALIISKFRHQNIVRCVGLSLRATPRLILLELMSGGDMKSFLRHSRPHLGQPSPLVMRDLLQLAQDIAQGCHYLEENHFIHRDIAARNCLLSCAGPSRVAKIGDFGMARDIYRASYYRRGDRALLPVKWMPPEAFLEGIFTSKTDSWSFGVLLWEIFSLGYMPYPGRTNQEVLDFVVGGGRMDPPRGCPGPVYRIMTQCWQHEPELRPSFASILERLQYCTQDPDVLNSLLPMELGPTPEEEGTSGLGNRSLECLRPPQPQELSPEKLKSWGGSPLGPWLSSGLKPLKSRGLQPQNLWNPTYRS
Chain of Platelet-derived growth factor receptor alpha (Homo sapiens), P16234 [D842V] (P16234 whole entry D842V): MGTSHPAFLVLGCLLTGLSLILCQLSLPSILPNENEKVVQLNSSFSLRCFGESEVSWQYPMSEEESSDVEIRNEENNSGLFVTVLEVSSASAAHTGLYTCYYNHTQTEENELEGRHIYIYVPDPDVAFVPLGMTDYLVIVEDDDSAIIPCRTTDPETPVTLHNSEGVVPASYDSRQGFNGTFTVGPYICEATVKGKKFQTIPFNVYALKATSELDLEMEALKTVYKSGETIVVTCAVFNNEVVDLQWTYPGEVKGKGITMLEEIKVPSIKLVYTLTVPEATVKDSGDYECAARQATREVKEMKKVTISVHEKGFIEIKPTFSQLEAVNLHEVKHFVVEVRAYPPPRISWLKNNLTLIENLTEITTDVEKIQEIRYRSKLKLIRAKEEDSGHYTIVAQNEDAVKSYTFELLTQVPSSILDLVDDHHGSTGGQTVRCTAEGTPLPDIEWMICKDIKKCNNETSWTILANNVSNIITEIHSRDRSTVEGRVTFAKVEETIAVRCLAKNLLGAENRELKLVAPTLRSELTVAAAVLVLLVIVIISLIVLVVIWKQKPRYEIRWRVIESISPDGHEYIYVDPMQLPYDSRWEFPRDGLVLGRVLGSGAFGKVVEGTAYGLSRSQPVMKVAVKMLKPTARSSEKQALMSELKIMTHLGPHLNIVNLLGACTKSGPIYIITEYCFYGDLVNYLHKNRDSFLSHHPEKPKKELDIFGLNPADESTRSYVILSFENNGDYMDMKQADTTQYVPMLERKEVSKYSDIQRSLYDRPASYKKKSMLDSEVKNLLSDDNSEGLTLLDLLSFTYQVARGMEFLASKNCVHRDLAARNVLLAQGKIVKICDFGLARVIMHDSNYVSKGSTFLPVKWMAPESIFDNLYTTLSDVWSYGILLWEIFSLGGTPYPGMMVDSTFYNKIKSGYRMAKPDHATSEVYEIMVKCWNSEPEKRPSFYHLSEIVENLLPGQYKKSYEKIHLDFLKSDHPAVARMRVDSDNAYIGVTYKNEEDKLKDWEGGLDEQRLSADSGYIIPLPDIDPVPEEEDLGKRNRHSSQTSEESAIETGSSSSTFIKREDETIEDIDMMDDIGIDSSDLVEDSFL
Chain of Ribosomal protein S6 kinase alpha-5 (Homo sapiens) (O75582 whole entry, looked up): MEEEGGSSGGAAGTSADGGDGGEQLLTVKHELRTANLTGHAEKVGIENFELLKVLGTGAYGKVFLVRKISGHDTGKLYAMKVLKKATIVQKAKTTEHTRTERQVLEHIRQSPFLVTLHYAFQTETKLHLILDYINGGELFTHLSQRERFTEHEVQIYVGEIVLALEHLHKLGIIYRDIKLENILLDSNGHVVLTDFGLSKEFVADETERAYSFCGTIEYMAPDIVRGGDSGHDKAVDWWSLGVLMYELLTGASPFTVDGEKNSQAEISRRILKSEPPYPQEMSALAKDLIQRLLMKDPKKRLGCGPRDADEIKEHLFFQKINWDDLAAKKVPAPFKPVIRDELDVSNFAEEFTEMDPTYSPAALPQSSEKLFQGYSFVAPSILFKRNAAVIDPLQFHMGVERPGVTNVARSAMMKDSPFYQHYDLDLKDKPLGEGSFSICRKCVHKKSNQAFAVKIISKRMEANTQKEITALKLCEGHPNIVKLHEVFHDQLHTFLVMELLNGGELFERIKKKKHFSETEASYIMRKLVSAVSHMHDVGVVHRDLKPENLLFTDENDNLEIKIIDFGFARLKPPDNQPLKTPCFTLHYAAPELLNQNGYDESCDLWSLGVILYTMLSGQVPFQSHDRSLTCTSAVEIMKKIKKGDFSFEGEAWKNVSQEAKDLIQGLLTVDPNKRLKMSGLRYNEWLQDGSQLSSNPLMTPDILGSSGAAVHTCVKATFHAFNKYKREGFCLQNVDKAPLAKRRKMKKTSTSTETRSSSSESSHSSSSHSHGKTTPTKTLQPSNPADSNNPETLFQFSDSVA

For the molecule `COc1ccccc1N1CCN(c2ncnc3[nH]nc(Br)c23)CC1`, the inhibition in experiment [1] came out at 42%; in experiment [2], 18%; in experiment [3] it was 83%; in experiment [4], 10%; in experiment [5], 14%; in experiment [6], 8%. Moreover, the inhibition in experiment [7] is 45%; in [8] it was 34%; in [9] it was 9%; in [10], 7%; in experiment [11], 2%; in experiment [12] it was 27%. Besides, in experiment [13], the inhibition came to 14%.

In the case of `Cc1n[nH]c2ccc(-c3cncc(OC[C@@H](N)Cc4c[nH]c5ccccc45)c3)cc12`, the inhibition is 57% in experiment [1]; -2% in experiment [2]; 102% in experiment [3]; 11% in experiment [4]; 102% in experiment [5]; -6% in experiment [6]. In addition, the inhibition in [7] is 1%; in experiment [8] it was 68%; in experiment [9], 53%; in experiment [10] it was 35%; in experiment [11], 11%; in experiment [12], 7%. For the same molecule, in [13], the inhibition came out at 43%.

`O=C(NCCCNc1nc(Nc2cccc(NC(=O)N3CCCC3)c2)ncc1I)c1cccs1`: the inhibition in experiment [1] is 89%; in experiment [2], 39%; in experiment [3], 18%; in experiment [4], 27%; in experiment [5], 13%; in experiment [6], 10%. The inhibition is 70% in experiment [7]; 18% in experiment [8]; 49% in experiment [9]; 5% in experiment [10]; 106% in experiment [11]; 51% in experiment [12]. For the same molecule, in experiment [13], the inhibition is 47%.

Values taken from ChEMBL document CHEMBL1250448, “Inhibitor hijacking of Akt activation” (Nat Chem Biol, 2009).
